Results on 24 compounds are retold here after ChEMBL document CHEMBL3399927, “Identification of novel inhibitors of Aurora A with a 3-(pyrrolopyridin-2-yl)indazole scaffold” (Bioorg Med Chem, 2015).

Common to all, as to type: functional, cell-based
The subject of one experiment is KB. Description: Antiproliferative activity against human KB cells after 72 hrs by MTT assay. In short, it runs like this: (§1)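 Cells grown in RPMI-1640 with heat-inactivated 10% FBS, penicillin 100 units/mL and streptomycin 100 μg/mL, at 37 °C under 20% O2, 5% CO2. Compounds dissolved in DMSO at 10.0 mg/mL (stock), then diluted. Cells were plated for 24 h, exposed to a range of concentrations for 72 h, and viability was read by MTT. IC50 is 50% absorbance inhibition versus control cells; means of three experiments.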

Experiment [1] can be described thus: Antiproliferative activity against human HCT116 cells after 72 hrs by MTT assay. As to conditions: HCT-116, 72 h. In short, it runs like this: as §1
For orientation: Tetrazolium dyes change colour on reduction, which living cells bring about.

Experiment [2] can be described thus: Antiproliferative activity against human HL60 cells after 72 hrs by MTT assay. As to conditions: HL-60, 72 h. In short, it runs like this:
as §1

A short description of experiment [3]: Antiproliferative activity against human SMMC7721 cells after 72 hrs by MTT assay. Particulars: SMMC-7721, 72 h. In short, it runs like this:
as §1

In the next experiment the test system is A549. Description: Antiproliferative activity against human A549 cells after 72 hrs by MTT assay. As to conditions: A549, 72 h.

A word on the IC50: it is the midpoint of a concentration-inhibition curve. Read a high IC50 as weaker potency.

On to `CC(=O)O[C@H]1C(=O)[C@@]2(C)[C@H]([C@H](OC(=O)c3ccccc3)[C@]3(O)C[C@H](OC(=O)[C@H](O)[C@@H](NC(=O)c4ccccc4)c4ccccc4)C(C)=C1C3(C)C)[C@]1(OC(C)=O)CO[C@@H]1C[C@@H]2O` [PACLITAXEL], for which the IC50 in the experiment on KB turned out to be 0.015 µM; in experiment [1] it was 0.0049 µM; in experiment [2], 0.0017 µM; in experiment [3], 0.12 µM.
As to `COc1ccc(C(=O)N(C)c2ccc3[nH]c(-c4n[nH]c5ccccc45)cc3n2)cc1`, the IC50 amounted to 12.9 µM in the experiment on KB; 29.5 µM in experiment [1]; 14.6 µM in the experiment on A549; 3.32 µM in experiment [2]; 23.7 µM in experiment [3].
The like results for `CN(C(=O)c1ccccc1)c1ccc2[nH]c(-c3n[nH]c4cc(Cl)ccc34)cc2n1` were, in that order, 5.59 µM, 13.1 µM, 9.59 µM, 5.62 µM and 11.3 µM.
The matching figures for `Cc1ccc(S(=O)(=O)N(C)c2ccc3[nH]c(-c4n[nH]c5ccccc45)cc3n2)cc1`: 9.5 µM, 13.3 µM, 27.1 µM, 3.03 µM and 16.3 µM.
The matching figures for `CN(C(=O)c1ccc(Br)cc1)c1ccc2[nH]c(-c3n[nH]c4ccccc34)cc2n1`: 1.78 µM, 6.11 µM, 4.25 µM, 1.08 µM and 3.46 µM.
With `COc1ccc(NC(=O)N(C)c2ccc3[nH]c(-c4n[nH]c5ccccc45)cc3n2)cc1`, the IC50 in experiment [1] stood at 0.063 µM; in experiment [2], 0.0079 µM.
Consider `CN(c1ccc2[nH]c(-c3n[nH]c4ccccc34)cc2n1)S(=O)(=O)c1ccc(OC(F)(F)F)cc1`, for which the IC50 with KB is 1.33 µM; in experiment [1], 6.04 µM; in the experiment on A549, 8 µM; in experiment [2] it was 1.17 µM; in experiment [3] it was 7.16 µM.
The matching figures for `CN(c1ccc2[nH]c(-c3n[nH]c4ccccc34)cc2n1)S(=O)(=O)c1ccccc1`: 2.4 µM, 6.74 µM, 14 µM, 3.7 µM and 12 µM.
For `COc1ccc(OC)c(S(=O)(=O)N(C)c2ccc3[nH]c(-c4n[nH]c5ccccc45)cc3n2)c1`, the IC50 with KB was 4.38 µM; in experiment [1] it was 8.4 µM; with A549, 19.4 µM; in experiment [2], 0.84 µM; in experiment [3], 4.28 µM.
The matching figures for `CN(C(=O)c1ccc([N+](=O)[O-])cc1)c1ccc2[nH]c(-c3n[nH]c4ccccc34)cc2n1`: 20.2 µM, 19.9 µM, 34.5 µM, 6.8 µM and 18.4 µM.
The like results for `CN(C(=O)c1ccccc1)c1ccc2[nH]c(-c3n[nH]c4cc(C#N)ccc34)cc2n1` were, in that order, 20.9 µM, 24 µM, 32.8 µM, 6.43 µM and more than 50 µM.
The like results for `CN(c1ccc2[nH]c(-c3n[nH]c4ccccc34)cc2n1)S(=O)(=O)c1ccc(Cl)cc1` were, in that order, 8.35 µM, 5.98 µM, 18.2 µM, 0.77 µM and 12.7 µM.
As for `COc1ccc(S(=O)(=O)N(C)c2ccc3[nH]c(-c4n[nH]c5ccccc45)cc3n2)cc1OC`, the IC50 is 10.1 µM with KB; 16.7 µM in experiment [1]; more than 50 µM in the experiment on A549; 6.32 µM in experiment [2]; 26.6 µM in experiment [3].
On to `CN(C(=O)c1ccco1)c1ccc2[nH]c(-c3n[nH]c4ccccc34)cc2n1`, for which the IC50 with KB worked out at 19.4 µM; in experiment [1], 30 µM; in the experiment with A549 it was 15.5 µM; in experiment [2], 4.54 µM; in experiment [3] it was 28.2 µM.
`COc1ccc(S(=O)(=O)N(C)c2ccc3[nH]c(-c4n[nH]c5ccccc45)cc3n2)c(OC)c1`: the IC50 came to 10.2 µM in the experiment on KB; 21.8 µM in experiment [1]; 25.9 µM in the experiment with A549; 5.18 µM in experiment [2]; 10.8 µM in experiment [3].
The matching figures for `CN(c1ccc2[nH]c(-c3n[nH]c4ccccc34)cc2n1)S(=O)(=O)c1ccc(Br)cc1`: 7.15 µM, 9.85 µM, 19.7 µM, 6.24 µM and 11.5 µM.
The like results for `CC(=O)N(C)c1ccc2[nH]c(-c3n[nH]c4ccccc34)cc2n1` were, in that order, 10.3 µM, 14.8 µM, more than 50 µM, 5.11 µM and 23.4 µM.
The matching figures for `CN(c1ccc2[nH]c(-c3n[nH]c4ccccc34)cc2n1)S(=O)(=O)c1cccc([N+](=O)[O-])c1`: 5.87 µM, 13.6 µM, 20.1 µM, 3.66 µM and 5.07 µM.
Turning to `CN(C(=O)CCc1ccccc1)c1ccc2[nH]c(-c3n[nH]c4ccccc34)cc2n1`, the IC50 with KB was 7.38 µM; in experiment [1] it was 11.2 µM; in the experiment on A549, 18.1 µM; in experiment [2], 4.73 µM; in experiment [3], 20.9 µM.
The like results for `CN(C(=O)c1ccc(F)cc1)c1ccc2[nH]c(-c3n[nH]c4ccccc34)cc2n1` were, in that order, 7.22 µM, 9.27 µM, 9.65 µM, 1.21 µM and 9.15 µM.
The like results for `CCC(=O)N(C)c1ccc2[nH]c(-c3n[nH]c4ccccc34)cc2n1` were, in that order, 9.3 µM, 10.8 µM, 15.7 µM, 6.13 µM and 33.5 µM.
The matching figures for `CN(C(=O)C(C)(C)C)c1ccc2[nH]c(-c3n[nH]c4ccccc34)cc2n1`: 8.39 µM, 18 µM, 24.4 µM, 4.99 µM and 22.2 µM.
For `COc1cccc(C(=O)N(C)c2ccc3[nH]c(-c4n[nH]c5ccccc45)cc3n2)c1`, the IC50 came to 9.01 µM in the experiment on KB; 14.2 µM in experiment [1]; 14.9 µM in the experiment with A549; 1.42 µM in experiment [2]; 22 µM in experiment [3].
The like results for `COc1ccc(S(=O)(=O)N(C)c2ccc3[nH]c(-c4n[nH]c5ccccc45)cc3n2)cc1` were, in that order, 22.1 µM, 22.4 µM, 24.2 µM, 4.34 µM and 13 µM.
